Paper PMC2978887 (Calcified Tissue International, 2010)
Where two headings read alike, the source gives them in different places.

Key:
[1] = Population pharmacokinetics of teriparatide after subcutaneous injection; format: in vivo, postmenopausal women with osteoporosis
Outline: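 Serum drug levels measured in a 360-patient subset at months 1, 3, 6, 12 and 18, one sample per visit within a 0–30 min, 30 min–1 h, 1–2 h, 2–3 h or 3–4 h postdose window. Serum stored at -70°C; two-site immunoradiometric assay using bead-bound capture and 125I-labelled detection antibodies to PTH 1–34. Standard curve 9.8–20,000 pg/ml; quantifiable range 50–2,000 pg/ml; accuracy and precision ±20%.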

[2] = system: serum calcium; test: Serum calcium pharmacodynamic response to teriparatide; format: in vivo, postmenopausal women with osteoporosis; details: for predose serum calcium, mean ± SE: samples 16–24 h postdose
Outline: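 Unadjusted total serum calcium measured in all patients at baseline and 4–6 h postdose at months 1, 3, 6, 12, 18 and 24, at three laboratories using identical, cross-calibrated methods. Samples falling 16–24 h postdose served as predose values.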

[3] = Adverse events commonly associated with hypercalcemia, Fracture Prevention Trial; format: in vivo, postmenopausal women with osteoporosis; details: teriparatide 20 μg/day; overall cohort (n = 541)
Outline: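 Events typical of hypercalcemia were collected throughout the trial in women randomized to once-daily subcutaneous teriparatide or placebo. They were tabulated for the whole teriparatide cohort and for the subset whose 4–6 h postdose serum calcium exceeded 10.6 mg/dl.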

[4] = cited from earlier work
[5] = system: serum calcium; details: rats; subcutaneous injections every hour for six injections; cited from earlier work
[6] = cited from earlier work; remark: listed apart in the source
[7] = cited from earlier work; remark: listed apart in the source
[8] = comparing 10th and 90th percentiles of body weight (51–80 kg), population PK
[9] = female, human, serum, sc, 20 ug
[10] = daily injections of teriparatide 20 µg
[11] = indirect-response PK–PD model, teriparatide 20 μg sc, 360 patients

CC[C@H](C)[C@H](NC(=O)[C@H](CCC(=O)O)NC(=O)[C@H](CO)NC(=O)[C@@H](NC(=O)[C@@H](N)CO)C(C)C)C(=O)N[C@@H](CCC(N)=O)C(=O)N[C@@H](CC(C)C)C(=O)N[C@@H](CCSC)C(=O)N[C@@H](Cc1cnc[nH]1)C(=O)N[C@@H](CC(N)=O)C(=O)N[C@@H](CC(C)C)C(=O)NCC(=O)N[C@@H](CCCCN)C(=O)N[C@@H](Cc1cnc[nH]1)C(=O)N[C@@H](CC(C)C)C(=O)N[C@@H](CC(N)=O)C(=O)N[C@@H](CO)C(=O)N[C@@H](CCSC)C(=O)N[C@@H](CCC(=O)O)C(=O)N[C@@H](CCCN=C(N)N)C(=O)N[C@H](C(=O)N[C@@H](CCC(=O)O)C(=O)N[C@@H](Cc1c[nH]c2ccccc12)C(=O)N[C@@H](CC(C)C)C(=O)N[C@@H](CCCN=C(N)N)C(=O)N[C@@H](CCCCN)C(=O)N[C@@H](CCCCN)C(=O)N[C@@H](CC(C)C)C(=O)N[C@@H](CCC(N)=O)C(=O)N[C@@H](CC(=O)O)C(=O)N[C@H](C(=O)N[C@@H](Cc1cnc[nH]1)C(=O)N[C@@H](CC(N)=O)C(=O)N[C@@H](Cc1ccccc1)C(=O)O)C(C)C)C(C)C [teriparatide, recombinant human parathyroid hormone (rhPTH[1–34])]
total duration of exposure to the peptide ([1]; 20 μg sc once daily): approximately 4 h | duration of exposure above basal endogenous PTH concentrations (28 pg/ml) ([1]; 20 μg sc, molar basis, concentration–time profile extrapolated to infinite time): about 4 h | prolongation in Tmax in heavier patients [1, 8]: 2.3 min | reduction in Cmax in heavier patients [1, 8]: 26% | CL/F [1, 9]: ~1030 mL/min | Tmax [1, 9]: ~30 min | level at 3 h [1, 9]: < 0.05 ng/mL | slower rate of absorption, thigh vs abdominal wall injection ([1]; population PK covariate estimate, 20 μg sc): 21% | half-life based upon Ka (ln 2/Ka) ([1]; population PK model, 20 μg sc): 1.1 h | predose serum calcium, mean ± SE ([2]; 1 month, teriparatide 20 μg): 9.19 ± 0.03 mg/dL | predose serum calcium, mean ± SE ([2]; 3 months, teriparatide 20 μg): 9.12 ± 0.08 mg/dL | predose serum calcium, mean ± SE ([2]; 6 months, teriparatide 20 μg): 9.29 ± 0.03 mg/dL | predose serum calcium, mean ± SE ([2]; 12 months, teriparatide 20 μg): 9.40 ± 0.03 mg/dL | predose serum calcium, mean ± SE ([2]; 18 months, teriparatide 20 μg): 9.30 ± 0.08 mg/dL | predose serum calcium, mean ± SE ([2]; 24 months, teriparatide 20 μg): 9.26 ± 0.05 mg/dL | time after dosing at which serum calcium begins to increase [2, 10]: approximately 2 h | time of maximum serum calcium concentration/effect after dosing [2, 10]: 4.25 h | Emax, maximum calcemic response ([2]; indirect-response PK–PD model, 62% CV): 19.5% | EC50, teriparatide concentration required to produce 50% of the maximum calcium effect ([2]; indirect-response PK–PD model, serum teriparatide): 0.054 ng/mL | Kin, zero-order production rate for change in serum calcium [2, 11]: 1.1 mg/(dl · hour) | Kout, first-order dissipation rate for calcium response [2, 11]: 0.12 h⁻¹ | patients with a predose serum calcium >11.0 mg/dl ([2]; teriparatide 20 μg): no | patients with serum calcium above the upper limit of normal (10.6 mg/dl) 4–6 h after dosing ([2]; teriparatide 20 µg group, fifty patients, placebo 1.1%): 9.4% | time after dosing at which serum calcium begins to decline ([2]; teriparatide 20 µg sc daily): approximately 6 h | time after each dose by which serum calcium returned to predose levels ([2]; teriparatide 20 µg sc daily): 16 to 24 h | persistent hypercalcemia ([2]; teriparatide 20 μg sc daily, median 21 months' treatment): not observed | patients with a predose serum calcium value >10.6 mg/dl ([2]; teriparatide 20 μg, 1/223 patients): 0.4% | Abdominal pain [3]: 48 (8.9%) n (%) | Anorexia [3]: 8 (1.5%) n (%) | Arrhythmias [3]: 9 (1.7%) n (%) | Constipation [3]: 32 (5.9%) n (%) | Depression [3]: 21 (3.9%) n (%) | Headache [3]: 44 (8.1%) n (%) | Hypertension [3]: 41 (7.6%) n (%) | Nausea [3]: 51 (9.4%) n (%) | Pancreatitis [3]: 1 (0.2%) n (%) | Peptic ulcer/gastritis [3]: 8 (1.5%) n (%) | Vomiting [3]: 19 (3.5%) n (%) | bioavailability [4]: 95% | half-life following injection [4]: 60 min | time to peak concentration following injection [4]: 30 min | true elimination half-life following intravenous administration ([4]; intravenous): 5 min | sustained elevated serum calcium concentrations [5]: sustained elevated serum calcium concentrations occurred

parathyroid hormone [PTH]
half-life (clearance of the endogenous hormone) [6]: < 2 min

rhPTH(1–84): full human recombinant PTH, available for treatment of osteoporosis in some countries at a daily dose of 100 μg
bioavailability [7]: 55% | apparent terminal half-life ([7]; sc): 90 to 150 min | time of first peak of serum concentration–time profile after dosing ([7]; single-dose sc, dose range 0.02–5.0 μg/kg): 5 to 10 min
